Each structure is given as a SMILES string. pIC50: −log10 of the molar value. Calls of active or inactive are those of the source. The rule behind the calls is not given here.

Experiment [1] has as its system HeLa. Description: Inhibition of colony formation in human HeLa cells harboring wild-type Mps1 assessed as cell survival at 60 nM incubated for 14 days by crystal violet staining based colony formation assay. To be noted: time 14.0 day. It counts as functional. The procedure, abridged: (§1)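 About 500–600 cells per 6-well plated on day 0, Cpd-5 added day 1 at 60 nM, colonies grown to day 14. Fixed 10 min in 96% methanol, stained with 0.1% crystal violet, scanned and analysed. Parental and drug-selected clones tested side by side.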

For experiment [2], the system named is HeLa. Description: cells. It counts as functional, cell-based. Conditions: Homo sapiens, 120 h.
Experiment [3] has as its system HCT-116. Description: Induction of mitotic arrest in human HCT-116 cells harboring Mps1 I531M mutant assessed as mitotic index at 200 to 400 nM incubated for 16 hrs in the presence of nocodazole. In kind it is functional, cell-based. Conditions: dose 200-400 nM. The procedure, abridged:
(§2)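 About 10 000 cells per 96-well plated on day 0. On day 1, nocodazole (200 ng/ml) plus Cpd-5 at various concentrations added for 16 h. Fixed in 5% formaldehyde, stained for phospho-histone H3-Ser10 and DAPI, up to nine images per well (~3000 cells). Mitotic index = pH3S10-positive/DAPI-positive cells, normalized; three independent experiments.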

Experiment [4] concerns HCT-116. Description: cells. In kind it is functional, cell-based. To be noted: Homo sapiens, HCT-116, 120 h.
Experiment [5] concerns HeLa. Description: Inhibition of colony formation in human HeLa cells harboring Mps1 C604Y mutant at 80 nM incubated for 14 days in the presence of oligonucleotide by crystal violet staining based colony formation assay. In kind it is functional, cell-based. To be noted: time 14.0 day. The procedure, abridged:
(§3)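 HeLa (1 × 10^6) transfected with mock, a 100-bp repair oligonucleotide alone, or oligonucleotide plus pX330 Cas9/Mps1-targeting gRNA. Selected with 80 nM Cpd-5 for 14 days in 10-cm plates, then stained with crystal violet.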

Experiment [6] concerns HeLa. Description: Inhibition of colony formation in human HeLa cells harboring Mps1 C604Y mutant at 80 nM incubated for 14 days in the presence of oligonucleotide and Cas9/gRNA by crystal violet staining based colony formation assay. In kind it is functional, cell-based. To be noted: time 14.0 day. The procedure, abridged:
as §3

In experiment [7] the test system is U2OS. Description: Induction of mitotic arrest in human U2OS cells harboring LAP-Mps1 S611R mutant assessed as maintain in checkpoint-dependent arrest at 100 nM incubated for 16 hrs in the presence of nocodazole. It counts as functional, cell-based. The procedure, abridged: as §2
A further experiment is filed under the species Homo sapiens. Description: Inhibition of recombinant Mps1 I598F mutant (unknown origin) assessed as KNL1 phosphorylation level incubated for 10 min by Western blot analysis.
The test system of experiment [8] is HeLa. Description: Induction of mitotic arrest in human HeLa cells harboring Mps1 C604F mutant assessed as initiating anaphase at 200 nM and measured after nuclear envelope breakdown. In kind it is functional, cell-based.
For experiment [9], the system named is DLD-1. Description: Induction of mitotic arrest in human DLD-1 cells assessed as decrease in mitotic index at 30 nM incubated for 16 hrs. Set-up: scale not given: the % may be the effect or the level left. It counts as functional. The procedure, abridged: as §2
The test system of experiment [10] is U2OS. Description: Induction of mitotic arrest in human U2OS cells harboring LAP-Mps1 I598F mutant assessed as maintain in checkpoint-dependent arrest at 100 nM incubated for 16 hrs in the presence of nocodazole. It counts as functional, cell-based. The procedure, abridged: as §2
Experiment [11] has as its system DLD-1. Description: cells. In kind it is functional, cell-based. To be noted: Homo sapiens, DLD-1, 120 h.
Experiment [12] deals with HCT-116. Description: Induction of mitotic arrest in human HCT-116 cells assessed as decrease in mitotic index at 30 nM incubated for 16 hrs. On the set-up: scale not given: the % may be the effect or the level left. In kind it is functional. The procedure, abridged: as §2
The test system of experiment [13] is HCT-116. Description: Inhibition of colony formation in human HCT-116 cells harboring wild-type Mps1 assessed as cell survival at 60 nM incubated for 14 days by crystal violet staining based colony formation assay. It counts as functional. Conditions: time 14.0 day. The procedure, abridged: as §1
The subject of experiment [14] is U2OS. Description: Induction of mitotic arrest in human U2OS cells harboring LAP-Mps1 531M mutant assessed as maintain in checkpoint-dependent arrest at 100 nM incubated for 16 hrs in the presence of nocodazole. It counts as functional, cell-based. The procedure, abridged: as §2
Experiment [15] has as its system HeLa. Description: Induction of mitotic arrest in human HeLa cells expressing histone H2B-YFP assessed as initiating anaphase at 50 to 100 nM incubated for 16 hrs and measured within 15 min after nuclear envelope breakdown by time-lapse microscopy relative to control. In kind it is functional. To be noted: dose 50-100 nM, time 975 min, 16.25 h. The procedure, abridged:
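Live imaging of HeLa H2B-YFP cells in L-15 medium at 37 °C after DMSO or 50/100 nM Cpd-5, no nocodazole. Time from nuclear envelope breakdown to anaphase onset recorded for 50 cells per condition; cumulative anaphase-onset percentage and mean mitotic duration.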

Turning to `CCc1cccc(CC)c1NC(=O)c1nn(C)c2c1CCc1cnc(Nc3ccc(N4CCN(C)CC4)cc3OC)nc1-2`, the inhibition entry in the experiment on HeLa [1] and in the experiment on HCT-116 [13] was “inactive” each time. Besides, the negative-log IC50 (pIC50) was 6.60 in the experiment with HeLa [2], 7.70 in the experiment on HCT-116 [4] and 7.61 with DLD-1 [11]. Also, the outcome in the experiment on HCT-116 [3], in the experiment with HeLa [5], in the experiment with HeLa [6], with U2OS [7], in the experiment with U2OS [10] and in the experiment on U2OS [14] was Active. For the same compound, the inhibition entry in the experiment listed under Homo sapiens was “Active”. Besides, the result in the experiment with HeLa [8] was inactive. In addition, the Activity in the experiment with DLD-1 [9] came out at 70%; in the experiment on HCT-116 [12] it was 60%; in the experiment on HeLa [15], 100%.

For the origin of these results see ChEMBL document CHEMBL5647693, “Molecular basis underlying resistance to Mps1/TTK inhibitors” (Oncogene, 2016).
